Active and inactive are the calls of the source. The rule behind the calls is not given here.
Tests used:
[1] = Toxicity in Crl:NU(NCr)-Foxn1 nu mouse xenografted with human LOX-IMVI cells assessed as mortality at 30 mg/kg, ip qd administered for 7 consecutive days; type: organism-based; conditions: in vivo
Procedure, shortened: (§1)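 Female athymic nude mice bearing subcutaneous xenografts started from cultured human tumor cells. Mice were split into vehicle and treatment groups once tumors reached about 75-200 mm3. Dosing was ip at 5-10 mL/kg in 22% ethanol, 38% PEG400, 40% 20 mM Na citrate pH 5.0. Deaths per group were recorded alongside maximum mean bodyweight loss.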

NCI-H522 = experiment: Antitumor activity against human NCI-H522 cells xenografted in Crl:NU(NCr)-Foxn1 nu mouse assessed as tumor growth inhibition at 60 mg/kg, ip qd administered for 3 consecutive days followed by 2 days of rest for 3 cycles relative to control; type: functional; conditions: 48 h, read-out: TGI
Procedure, shortened: (§2)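 Female athymic nude mice bearing subcutaneous xenografts, started from cultured cells (NCI-H460, Calu-6, NCI-H69, LOX-IMVI) or from serially passaged tumour fragments (NCI-H522). Mice were grouped into vehicle and treatment arms at tumour volumes of about 75-200 mm3. Dosing was ip at 5-10 mL/kg in 22% ethanol, 38% PEG400, 40% 20 mM Na citrate pH 5.0. Caliper volumes were taken as (length × width2)/2. Treated and control delta weights were median tumour weight minus staging-day median.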

[2] = Toxicity in Crl:NU(NCr)-Foxn1 nu mouse xenografted with human […] cells assessed as maximum body weight loss at 40 mg/kg, ip qd administered for 3 consecutive days followed by 2 days of rest for 3 cycles measured after 7 days post dose relative to control; type: organism-based; conditions: in vivo, 168 h; procedure, shortened: as §2
LOX IMVI [3] = experiment: Antitumor activity against human LOXIMVI cells xenografted in Crl:NU(NCr)-Foxn1 nu mouse assessed as tumor growth inhibition at 30 mg/kg, ip qd for 7 consecutive days relative to control; type: functional; conditions: read-out: TGI; procedure, shortened: as §2
[4] = Toxicity in Crl:NU(NCr)-Foxn1 nu mouse xenografted with human […] cells assessed as mortality at 50 mg/kg, ip qd administered for 3 consecutive days followed by 2 days of rest for 3 cycles; type: organism-based; conditions: in vivo, 48 h
Procedure, shortened: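 Female athymic nude mice bearing subcutaneous NCI-H522 xenografts started from tumor fragments kept by continuous in vivo passage. Mice were grouped once tumors reached about 75-200 mm3. Dosing was ip at 5-10 mL/kg in 22% ethanol, 38% PEG400, 40% 20 mM Na citrate pH 5.0. Deaths per group were recorded with maximum mean bodyweight loss.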

M14 = experiment: Antiproliferative activity against human M14 cells after 72 hrs by CellTiter 96 aqueous nonradioactive cell proliferation assay; type: functional, cell-based; conditions: M14, 72 h
Procedure, shortened: (§3)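 Antiproliferation in cultured tumour cells, at least 3 replicate wells per concentration per experiment. NCI-H460 came from ATCC. M14, NCI/ADR-RES, OVCAR-4, HCT-15, ACHN and SF-295 came from the National Cancer Institute. IC50 reported from single experiments where no SD is given.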

[5] = Toxicity in Crl:NU(NCr)-Foxn1 nu mouse xenografted with human Calu6 cells assessed as mortality at 60 mg/kg, ip qd administered for 3 consecutive days followed by 2 days of rest for 4 cycles; type: organism-based; conditions: in vivo, 48 h; procedure, shortened: as §1
[6] = Toxicity in Crl:NU(NCr)-Foxn1 nu mouse xenografted with human NCI-H460 cells assessed as maximum body weight loss at 40 mg/kg, ip qd administered for 3 consecutive days followed by 2 days of rest for 3 cycles measured after 7 days post dose relative to control; type: organism-based; conditions: in vivo, 168 h; procedure, shortened: as §2
HCT-15 = experiment: Potency index, ratio of paclitaxel IC50 to compound IC50 for taxane-resistant human HCT15 cells after 72 hrs by CellTiter 96 aqueous nonradioactive cell proliferation assay; type: functional
NCI-H460 = experiment: Antiproliferative activity against human NCI-H460 cells after 72 hrs by CellTiter 96 aqueous nonradioactive cell proliferation assay; type: functional, cell-based; conditions: NCI-H460, 72 h; procedure, shortened: as §3
NCI/ADR-RES = experiment: Antiproliferative activity against taxane-resistant human NCI/ADR-RES cells after 72 hrs by CellTiter 96 aqueous nonradioactive cell proliferation assay; type: functional, cell-based; procedure, shortened: as §3
LOX IMVI [7] = experiment: Antitumor activity against human LOXIMVI cells xenografted in Crl:NU(NCr)-Foxn1 nu mouse assessed as tumor growth inhibition at 30 mg/kg, ip qd relative to control; conditions: read-out: TGI
[8] = Toxicity in Crl:NU(NCr)-Foxn1 nu mouse xenografted with human LOX-IMVI cells assessed as maximum body weight loss at 30 mg/kg, ip qd administered for 7 consecutive days measured after 6 days post dose relative to control; type: organism-based; conditions: in vivo, 144 h; procedure, shortened: as §2
ACHN = experiment: Potency index, ratio of paclitaxel IC50 to compound IC50 for taxane-resistant human ACHN cells after 72 hrs by CellTiter 96 aqueous nonradioactive cell proliferation assay; type: functional
OVCAR-4 [9] = experiment: Potency index, ratio of paclitaxel IC50 to compound IC50 for taxane-resistant human OVCAR4 cells after 72 hrs by CellTiter 96 aqueous nonradioactive cell proliferation assay; type: functional
[10] = Toxicity in Crl:NU(NCr)-Foxn1 nu mouse xenografted with human NCI-H69 cells assessed as mortality at 60 mg/kg, ip dosed on day 1 followed by 4 days rest and subsequently dosed at 60 mg/kg, ip qd administered for 3 consecutive days followed by 2 days of rest for 2 cycles; type: organism-based; conditions: in vivo; procedure, shortened: as §1
OVCAR-4 [11] = experiment: Antiproliferative activity against taxane-resistant human OVCAR4 cells after 72 hrs by CellTiter 96 aqueous nonradioactive cell proliferation assay; type: functional, cell-based; conditions: OVCAR-4, 72 h; procedure, shortened: as §3
[12] = Toxicity in Crl:NU(NCr)-Foxn1 nu mouse xenografted with human NCI-H69 cells assessed as mortality at 70 mg/kg, ip dosed on day 1 followed by 4 days rest and subsequently dosed at 70 mg/kg, ip qd administered for 3 consecutive days followed by 2 days of rest for 2 cycles; type: organism-based; conditions: in vivo; procedure, shortened: as §1
EKVX [13] = experiment: Antiproliferative activity against taxane-resistant human EKVX cells after 72 hrs by CellTiter 96 aqueous nonradioactive cell proliferation assay; type: functional, cell-based
[14] = Toxicity in Crl:NU(NCr)-Foxn1 nu mouse xenografted with human NCI-H69 cells assessed as maximum body weight loss at 70 mg/kg, ip dosed on day 1 followed by 4 days rest and subsequently dosed at 70 mg/kg, ip qd administered for 3 consecutive days followed by 2 days of rest for 2 cycles measured after 3 days post dose relative to control; type: organism-based; conditions: in vivo, 72 h; procedure, shortened: as §2
EKVX [15] = experiment: Potency index, ratio of paclitaxel IC50 to compound IC50 for taxane-resistant human EKVX cells after 72 hrs by CellTiter 96 aqueous nonradioactive cell proliferation assay; type: functional
Tubulin (Sus scrofa) = Tubulin (Sus scrofa) (UniProt P02554+P02550); experiment: Inhibition of pig tubulin polymerization at 10 uM measured at 1 min intervals for 60 mins; type: protein assay
Procedure, shortened: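 Polymerization assay using porcine tubulin.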

UO-31 = experiment: Antiproliferative activity against taxane-resistant human UO31 cells after 72 hrs by CellTiter 96 aqueous nonradioactive cell proliferation assay; type: functional, cell-based; conditions: UO-31, 72 h
[16] = Toxicity in Crl:NU(NCr)-Foxn1 nu mouse xenografted with human […] cells assessed as maximum body weight loss at 50 mg/kg, ip qd administered for 3 consecutive days followed by 2 days of rest for 3 cycles measured after 7 days post dose relative to control; type: organism-based; conditions: in vivo, 168 h; procedure, shortened: as §2

Sequence of Tubulin (Sus scrofa) (P02550 whole entry, looked up): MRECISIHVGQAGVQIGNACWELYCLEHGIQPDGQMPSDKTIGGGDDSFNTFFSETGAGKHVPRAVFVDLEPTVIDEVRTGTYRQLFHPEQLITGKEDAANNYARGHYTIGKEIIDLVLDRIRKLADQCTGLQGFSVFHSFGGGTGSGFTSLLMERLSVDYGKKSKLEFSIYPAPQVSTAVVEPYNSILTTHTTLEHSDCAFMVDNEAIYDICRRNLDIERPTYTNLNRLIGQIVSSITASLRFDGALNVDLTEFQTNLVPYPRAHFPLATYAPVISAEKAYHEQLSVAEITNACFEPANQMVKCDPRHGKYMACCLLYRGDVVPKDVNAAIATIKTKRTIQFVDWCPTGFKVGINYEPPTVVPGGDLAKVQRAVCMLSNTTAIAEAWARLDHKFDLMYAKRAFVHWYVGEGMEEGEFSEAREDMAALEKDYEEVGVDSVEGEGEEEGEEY
Sequence of Tubulin (Sus scrofa) (P02554 whole entry, looked up): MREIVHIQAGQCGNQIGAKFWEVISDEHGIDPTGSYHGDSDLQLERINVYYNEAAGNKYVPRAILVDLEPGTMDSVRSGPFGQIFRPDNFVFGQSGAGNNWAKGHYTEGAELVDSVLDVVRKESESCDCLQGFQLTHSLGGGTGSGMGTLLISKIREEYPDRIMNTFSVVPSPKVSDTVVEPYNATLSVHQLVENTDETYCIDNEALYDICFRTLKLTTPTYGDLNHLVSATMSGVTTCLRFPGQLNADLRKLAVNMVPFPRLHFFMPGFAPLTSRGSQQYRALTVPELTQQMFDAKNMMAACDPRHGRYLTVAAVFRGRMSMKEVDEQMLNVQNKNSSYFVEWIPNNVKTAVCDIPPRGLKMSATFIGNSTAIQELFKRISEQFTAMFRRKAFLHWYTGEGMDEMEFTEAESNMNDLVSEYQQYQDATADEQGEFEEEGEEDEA

## C=CC[C@H]1C[C@]2([C@H](C)Cc3cc(O)c(OC)cc3F)OCOC2=CC1=O
[1]
  Activity: Non-Toxic
NCI-H522
  inhibition in vivo at 60 mg/kg: 82%
[2]
  Activity: 3%
LOX IMVI [3]
  inhibition in vivo at 30 mg/kg: 63%
[4]
  Activity: Non-Toxic
M14
  IC50: 17 nM
[5]
  Activity: Non-Toxic
[6]
  Activity: 7%
HCT-15
  Ratio IC50: 14
NCI-H460
  IC50: 15 nM
NCI/ADR-RES
  IC50: 9 nM
LOX IMVI [7]
  inhibition in vivo at 30 mg/kg: 63%
[8]
  Activity: 9%
ACHN
  Ratio IC50: 7
OVCAR-4 [9]
  Ratio IC50: >75
[10]
  Activity: Non-Toxic
OVCAR-4 [11]
  IC50: 8 nM
[12]
  Activity: Non-Toxic
EKVX [13]
  IC50: 7 nM
[14]
  Activity: 9%
EKVX [15]
  Ratio IC50: 21
Tubulin (Sus scrofa)
  inhibition: Active
UO-31
  IC50: 7 nM
[16]
  Activity: 8%

— ChEMBL document CHEMBL4325827, “Bifidenone: Structure-Activity Relationship and Advanced Preclinical Candidate” (J Med Chem, 2018)
